ChEMBL document CHEMBL1124109, “Novel calcium antagonists. Synthesis and structure-activity relationship studies of benzothiazoline derivatives” (J Med Chem, 1988)

Experiments:
Cavia porcellus = species: Cavia porcellus; experiment: In vitro molar concentration required to block [Ca2+] -induced contraction of K+-depolarized taenia cecum of guinea pigs; type: functional; details: Caecum
Outline: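 Guinea pig taenia cecum washed with Ca2+-free high-K+ Krebs solution after equilibration. Compound applied 5 min before CaCl2 (3 × 10^-4 M). Contraction recorded isotonically.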

Mus musculus = species: Mus musculus; experiment: Effect on acute thrombic death induced by collagen in mice; type: functional; details: read-out: ID50 (the source's name)
Outline: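 Male ddY mice (20-30 g) given compound orally as 0.5% tragacanth suspension 3 h before rapid tail-vein injection (2 s) of collagen (type III, 3 mg/mL in acetic acid/Tris pH 7.4), about 30 mg/kg, set so […] within 3 min. Survival scored; % inhibition = (St - Sc)/(100 - Sc); ID50 in mg/kg po; n=8 treated, 12 control.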

Rattus norvegicus [1] = experiment: Hypotensive effect in Spontaneously hypertensive rats as maximum decrease in systolic blood pressure at 10 mg/kg, po dose; type: functional, Artery
Outline: (§1)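 Male SHR, 300-400 g, conscious, 6-13 animals. Oral dosing as a 0.5% methylcellulose suspension. Systolic pressure by tail-cuff plethysmography at 0, 1, 3, 6, 9 and 24 h after dosing; heart rate from pulse over 4 s. Value is maximum SBP fall, mean ± SEM of six animals; Dunnett's test.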

Rattus norvegicus [2] = experiment: Hypotensive effect in Spontaneously hypertensive rats as maximum decrease in systolic blood pressure at 30 mg/kg, po dose; type: functional, Artery; outline: as §1
Oryctolagus cuniculus [3] = species: Oryctolagus cuniculus; experiment: Electrophysiological effect in isolated rabbit hearts as molar concentration that prolongs the His bundle ventricular (H-V) conduction time by 10%; type: functional, Cardiac ventricle
Oryctolagus cuniculus [4] = species: Oryctolagus cuniculus; experiment: Electrophysiological effect in isolated rabbit hearts as molar concentration that prolongs the atrio-His bundle (A-H) conduction time by 30%; type: functional
Rattus norvegicus [5] = experiment: Hypotensive effect in Spontaneously hypertensive rats as maximum decrease in systolic blood pressure at 100 mg/kg, po dose; type: functional, Artery; outline: as §1
[6] = Ratio between EC10 and EC30 in isolated rabbit hearts in His bundle ventricular intervals; type: functional

| Compound | IC50 (Cavia porcellus) [µM] | further results |
| --- | --- | --- |
| CC(=O)N1CCSC1c1ccccc1OCCN(C)C (configuration not stated) | > 100 |  |
| COc1ccc(OCCCN(C)CCc2ccc(OC)c(OC)c2OC)c(C2Sc3ccccc3N2C(C)=O)c1 (configuration not stated) | 2 |  |
| CC(=O)N1c2ccccc2SC1c1ccccc1OCCCN(C)C1CCCCC1 (configuration not stated) | 1.7 |  |
| CC(=O)N1c2ccccc2SC1c1ccc(OCCCN(C)C2CCCCC2)cc1 (configuration not stated) | 4.4 |  |
| COc1ccc(OCCCN2CCN(CCc3ccc(OC)c(OC)c3)CC2)c(C2Sc3ccccc3N2C(C)=O)c1 (configuration not stated) | 3 |  |
| COc1cccc(C2Sc3ccccc3N2C(C)=O)c1OCCCCN(C)C1CCCCC1 (configuration not stated) | 8.8 |  |
| CCC(=O)N1c2ccccc2SC1c1cc(OC)ccc1OCCCCN1CCN(CCc2cc(OC)c(OC)c(OC)c2)CC1 (configuration not stated) | 1.2 |  |
| COc1ccc(OCCCCN2CCC(C(=O)c3ccc(F)cc3)CC2)c(C2Sc3ccccc3N2C=O)c1 (configuration not stated) | 4.8 |  |
| COc1ccc(OCCCCN2CCC(C(=O)c3ccc(Cl)cc3)CC2)c(C2Sc3ccccc3N2C(C)=O)c1 (configuration not stated) | 8.7 |  |
| CC(=O)N1c2ccccc2SC1c1cc(Cl)ccc1OCCCN(C)C (configuration not stated) | 3.8 |  |
| COc1ccc(OCCCN(C)CCc2ccc(OC)c(OC)c2)c(C2Sc3ccccc3N2C(C)=O)c1 (configuration not stated) | 0.78 |  |
| COc1ccc(OCCCCCCN(C)C2CCCCC2)c(C2Sc3ccccc3N2C(C)=O)c1 (configuration not stated) | 4.2 |  |
| COc1ccc(OCCCCCN(C)CCc2ccc(OC)c(OC)c2OC)c(C2Sc3ccccc3N2C(C)=O)c1 (configuration not stated) | 8 |  |
| COc1ccc(OCCCCN(C)CCc2ccc(OC)c(OC)c2)c(C2Sc3ccccc3N2C(C)=O)c1 (configuration not stated) | 0.66 |  |
| CC(=O)N1c2ccccc2SC1c1cc(Cl)ccc1OCCCCN1CCC(C(=O)c2ccccc2)CC1 (configuration not stated) | 13 |  |
| COc1ccc(OCCCCN(C)CCCc2ccc(OC)c(OC)c2OC)c(C2Sc3ccccc3N2C(C)=O)c1 (configuration not stated) | 1.2 |  |
| CCC(=O)N1c2ccccc2SC1c1ccccc1OCCCN(C)C1CCCCC1 (configuration not stated) | 3.2 |  |
| COc1ccc(OCCCCN)c(C2Sc3ccccc3N2C(C)=O)c1 (configuration not stated) | > 100 |  |
| COc1ccc(OCCCCNCCc2cc(OC)c(OC)c(OC)c2)c(C2Sc3ccccc3N2C(C)=O)c1 (configuration not stated) | 6.5 |  |
| COc1ccc(OCCCCN(C)CCc2ccc(OC)c(OC)c2OC)c(C2Sc3ccccc3N2C(C)=O)c1 (configuration not stated) | 0.34 |  |
| COc1ccc(OCCCCCCN2CCN(CCc3ccc(OC)c(OC)c3)CC2)c(C2Sc3ccccc3N2C(C)=O)c1 (configuration not stated) | 11 |  |
| COc1ccc(OCCCN2CCC(C(=O)c3ccccc3)CC2)c(C2Sc3ccccc3N2C(C)=O)c1 (configuration not stated) | 11 |  |

| Compound | IC50 (Cavia porcellus) [µM] | further results |
| --- | --- | --- |
| COc1ccc(CCN(C)CCCC(C#N)(c2ccc(OC)c(OC)c2)C(C)C)cc1OC (configuration not stated) [VERAPAMIL] | 0.1 | ED50 (Mus musculus): > 30 mg/kg; Decrease of SBP (Rattus norvegicus [1]): 24.2 mmHg; Decrease of SBP (Rattus norvegicus [2]): 83.3 mmHg |
| CC(=O)N1c2ccccc2SC1c1ccc(OCCCN(C)C)cc1 (configuration not stated) | 5.5 |  |
| COC(=O)C1=C(C)NC(C)=C(C(=O)OCCN(C)Cc2ccccc2)C1c1cccc([N+](=O)[O-])c1 (configuration not stated) [NICARDIPINE] |  | ED50 (Mus musculus): > 30 mg/kg |
| COc1ccc(OCCCCN(C)CC(C)c2ccc(OC)c(OC)c2)c(C2Sc3ccccc3N2C(C)=O)c1 (configuration not stated) | 1.6 |  |
| COc1ccc(OCCCCCN2CCN(CCc3ccc(OC)c(OC)c3)CC2)c(C2Sc3ccccc3N2C(C)=O)c1 (configuration not stated) | 0.82 |  |
| COc1cccc(C2Sc3ccccc3N2C(C)=O)c1OCCCN(C)C (configuration not stated) | 13 |  |
| COc1ccc(OCCCCN(C)C2CCCCC2)c(C2Sc3ccccc3N2C(C)=O)c1 (configuration not stated) | 4 |  |
| COc1cc(CCN2CCN(CCCCOc3ccc(Cl)cc3C3Sc4ccccc4N3C(C)=O)CC2)cc(OC)c1OC (configuration not stated) | 2.3 |  |
| CN(CCCOc1ccccc1C1Sc2ccccc2N1C=O)C1CCCCC1 (configuration not stated) | 4 |  |
| COc1ccc(OCCCCN(CCc2cc(OC)c(OC)c(OC)c2)C(C)C)c(C2Sc3ccccc3N2C(C)=O)c1 (configuration not stated) | 0.13 |  |
| COc1ccc(OCCCCCN(C)CCc2cc(OC)c(OC)c(OC)c2)c(C2Sc3ccccc3N2C(C)=O)c1 (configuration not stated) | 1.3 |  |
| CC(=O)N1c2ccccc2SC1c1ccccc1OCCN(C)C (configuration not stated) | 17 |  |
| COc1ccc(OCCCCN2CCC(C(=O)c3ccc(F)cc3)CC2)c(C2Sc3ccccc3N2C(C)=O)c1 (configuration not stated) | 1.6 |  |
| CC(=O)N1CCSC1c1ccc(OCCN(C)C)cc1 (configuration not stated) | > 100 |  |
| COc1ccc(OCCCCN2CCC(C(=O)c3ccccc3)CC2)c(C2Sc3ccccc3N2C(C)=O)c1 (configuration not stated) | 1.4 |  |
| CC(=O)N1CCSC1c1cc([N+](=O)[O-])ccc1OCCCN(C)C (configuration not stated) | 4.1 |  |
| Clc1ccccc1CN1CCc2sccc2C1 [TICLOPIDINE] |  | ED50 (Mus musculus): 260 mg/kg |
| COc1ccc(OCCCCN2CCN(CCc3ccc(OC)c(OC)c3)CC2)c(C2Sc3ccccc3N2C(C)=O)c1 (configuration not stated) | 0.64 |  |
| CC(=O)N1c2ccccc2SC1c1ccccc1OCCCN(C)C (configuration not stated) | 10 |  |
| CCN(CCCCOc1ccc(OC)cc1C1Sc2ccccc2N1C(C)=O)CCc1cc(OC)c(OC)c(OC)c1 (configuration not stated) | 1 |  |
| COc1ccc(OCCCCN2CCN(CCc3cc(OC)c(OC)c(OC)c3)CC2)c(C2Sc3ccccc3N2C(C)=O)c1 (configuration not stated) | 0.47 |  |
| COc1ccc(OCCCCN(CCc2cc(OC)c(OC)c(OC)c2)C2CC2)c(C2Sc3ccccc3N2C(C)=O)c1 (configuration not stated) | 1.2 |  |

| Compound | IC50 (Cavia porcellus) [µM] | further results |
| --- | --- | --- |
| CC(=O)N1c2ccccc2SC1c1cc([N+](=O)[O-])ccc1OCCCCN1CCC(C(=O)c2ccccc2)CC1 (configuration not stated) | 4.8 |  |
| COc1ccc(OCCCCN2CCN(CCc3cc(OC)c(OC)c(OC)c3)CC2)c(C2Sc3ccccc3N2C=O)c1 (configuration not stated) | 2.6 |  |
| COc1ccc(OCCCCCN(C)CCc2ccc(OC)c(OC)c2)c(C2Sc3ccccc3N2C(C)=O)c1 (configuration not stated) | 1.3 |  |
| CCC(=O)N1c2ccccc2SC1c1cc(OC)ccc1OCCCCCN(C)C1CCCCC1 (configuration not stated) | 7 |  |
| COc1ccc([C@@H]2Sc3ccccc3N(CCN(C)C)C(=O)[C@@H]2OC(C)=O)cc1 [DILTIAZEM] | 0.17 | ED50 (Mus musculus): > 30 mg/kg; EC10 (Oryctolagus cuniculus [3]): 2.6 µM; EC30 (Oryctolagus cuniculus [4]): 440 nM; Decrease of SBP (Rattus norvegicus [2]): 22.5 mmHg; Decrease of SBP (Rattus norvegicus [5]): 44.2 mmHg; Ratio [6]: 6.5 |
| COc1ccc(OCCCN(C)CCc2cc(OC)c(OC)c(OC)c2)c(C2Sc3ccccc3N2C(C)=O)c1 (configuration not stated) | 0.78 |  |
| CC(=O)N1c2ccccc2SC1c1cc([N+](=O)[O-])ccc1OCCCCN(C)C1CCCCC1 (configuration not stated) | 5.4 |  |
| CC(=O)N1c2ccccc2SC1c1ccc(OCCN(C)C)cc1 (configuration not stated) | 36 |  |
| COc1ccc(OCCCN(C)C)c(C2Sc3ccccc3N2C(C)=O)c1 (configuration not stated) | 1.6 |  |
| CNCCCCOc1ccc(OC)cc1C1Sc2ccccc2N1C(C)=O (configuration not stated) | 2 |  |
| COc1ccc(OCCCCN2CCC(C(=O)c3ccccc3)CC2)c(C2SCCN2C(C)=O)c1 (configuration not stated) | 410 |  |
| CC(=O)N1c2ccccc2SC1c1cc([N+](=O)[O-])ccc1OCCCN(C)C (configuration not stated) | 6.2 |  |
| COc1ccc(OCCCCCN2CCC(C(=O)c3ccccc3)CC2)c(C2Sc3ccccc3N2C(C)=O)c1 (configuration not stated) | 17 |  |
| CC(=O)N1c2ccccc2SC1c1cccc(OCCCN(C)C)c1 (configuration not stated) | 11 |  |
| COC(=O)C1=C(C)NC(C)=C(C(=O)OC)C1c1ccccc1[N+](=O)[O-] [NIFEDIPINE] |  | ED50 (Mus musculus): > 30 mg/kg |
| COc1ccc(OCCCN(C)C2CCCCC2)c(C2Sc3ccccc3N2C(C)=O)c1 (configuration not stated) | 4.2 |  |
| CCC(=O)N1c2ccccc2SC1c1cc(OC)ccc1OCCCCN1CCC(C(=O)c2ccccc2)CC1 (configuration not stated) | 10 |  |
| COc1ccc(OCCCCCN(C)C2CCCCC2)c(C2Sc3ccccc3N2C=O)c1 (configuration not stated) | 2.7 |  |
| COc1ccc(OCCCCCN(C)C2CCCCC2)c(C2Sc3ccccc3N2C(C)=O)c1 (configuration not stated) | 1.2 |  |
| COc1ccc(OCCCCN(C)CCc2cc(OC)c(OC)c(OC)c2)c(C2Sc3ccccc3N2C(C)=O)c1 (configuration not stated) | 0.13 | ED50 (Mus musculus): 12 mg/kg; EC10 (Oryctolagus cuniculus [3]): 0.2 µM; Decrease of SBP (Rattus norvegicus [2]): 48.3 mmHg; Decrease of SBP (Rattus norvegicus [5]): 87.5 mmHg |
